Source: ChEMBL document CHEMBL1126664, “Pyrazoline bisphosphonate esters as novel antiinflammatory and antiarthritic agents” (1993)

Tests used:
[1] = system: Mus musculus; assay: Inhibition of delayed type hypersensitivity granuloma results at 100 mg/kg in dry weight; type: functional
Outline: (§1)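 Groups of 10 female CF-1 mice (25 g) were sensitised sc over the inguinal lymph node with mBSA emulsion in Freund's incomplete adjuvant plus dextran. Two mBSA-soaked hydroxyapatite disks were implanted per mouse. Sc dosing ran daily from implantation to day 9, then granulomas were excised for wet and dry weights. Student's paired t test.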

[2] = system: Mus musculus; assay: Inhibition of delayed type hypersensitivity granuloma results at 100 mg/kg in wet weight; type: functional; outline: as §1
[3] = system: Mus musculus; assay: Inhibition of antigen-induced arthritis (AIA) in mice at the dose of 100 mg/kg in the non-injected paw; type: functional
[4] = system: Mus musculus; assay: Inhibition of antigen-induced arthritis (AIA) in mice at the dose of 50 mg/kg in the non-injected paw; type: functional
[5] = system: Mus musculus; assay: Inhibition of antigen-induced arthritis (AIA) in mice at the dose of 25 mg/kg in the non-injected paw; type: functional
[6] = system: Mus musculus; assay: Inhibition of delayed type hypersensitivity granuloma at 25 mg/kg in wet weight; type: functional; outline: as §1
[7] = system: Mus musculus; assay: Inhibition of delayed type hypersensitivity granuloma results at 25 mg/kg in dry weight; type: functional; outline: as §1
[8] = system: Mus musculus; assay: Inhibition of delayed type hypersensitivity granuloma results at 50 mg/kg in dry weight; type: functional; outline: as §1
[9] = system: Mus musculus; assay: Inhibition of delayed type hypersensitivity granuloma results at 50 mg/kg in wet weight; type: functional; outline: as §1
[10] = system: Rattus norvegicus; assay: Inhibition of rat adjuvant induced polyarthritis (AIP) at the dose of 100 mg/kg in the injected paw; type: functional
Outline: (§2)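 Rats received adjuvant (M. tuberculosis in mineral oil) into the left hindpaw on day 0. Compounds in sterile saline, pH 7.0, were given sc once daily for 28 days, with sc vehicle arthritic controls. Paw volume change in injected and noninjected hindpaws was measured on day 28 by mercury-displacement plethysmography.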

[11] = system: Rattus norvegicus; assay: (§3) Inhibition of rat adjuvant induced polyarthritis (AIP) at the dose of 15 mg/kg in the injected paw; type: functional; outline: as §2
[12] = system: Rattus norvegicus; assay: (§4) Inhibition of rat adjuvant induced polyarthritis (AIP) at the dose of 5 mg/kg in the injected paw; type: functional; outline: as §2
[13] = system: Rattus norvegicus; assay: Inhibition of rat adjuvant induced polyarthritis (AIP) at the dose of 60 mg/kg in the injected paw; type: functional; outline: as §2
[14] = system: Rattus norvegicus; assay: Inhibition of rat adjuvant-induced arthritis (AIP) at the dose of 100 mg/kg in the non-injected paw; type: functional; outline: as §2
[15] = system: Rattus norvegicus; assay: Inhibition of rat adjuvant-induced arthritis (AIP) at the dose of 15 mg/kg in the non-injected paw; type: functional; outline: as §2
[16] = system: Rattus norvegicus; assay: Inhibition of rat adjuvant-induced arthritis (AIP) at the dose of 5 mg/kg in the non-injected paw; type: functional; outline: as §2
[17] = system: Rattus norvegicus; assay: Inhibition of rat adjuvant-induced arthritis (AIP) at the dose of 60 mg/kg in the non-injected paw; type: functional; outline: as §2
[18] = system: Mus musculus; assay: Inhibition of antigen-induced arthritis (AIA) in mice at the dose of 100 mg/kg; type: functional
Outline: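 Mice were immunised, boosted after 7 days, and challenged 14 days later with 200 μg mBSA in saline into the left rear stifle joint. Dosing was sc in saline at pH 7.0, 5 of 7 days, from challenge (day 0) to day 28. H&E sagittal joint sections were graded 1–5 each for soft tissue inflammation, pannus, and cartilage and bone erosion, then summed (max 20). One-way ANOVA vs vehicle.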

[19] = system: Rattus norvegicus; assay: Inhibition of rat adjuvant induced arthritis (AIP) at the dose of 100 mg/kg in the non-injected paw; type: functional; outline: as §2
[20] = system: Rattus norvegicus; assay: Inhibition of rat adjuvant induced arthritis (AIP) at the dose of 15 mg/kg in the non-injected paw; type: functional; outline: as §2
[21] = system: Mus musculus; assay: Inhibition of delayed type hypersensitivity granuloma results at 200 mg/kg in dry weight; type: functional; outline: as §1
[22] = system: Mus musculus; assay: Inhibition of delayed type hypersensitivity granuloma results at 200 mg/kg in wet weight; type: functional; outline: as §1
[23] = system: Mus musculus; assay: Inhibition of antigen-induced polyarthritis (AIP) in mice at the dose of 100 mg/kg; type: functional
Outline: (§5)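 Murine antigen-induced arthritis: mice immunized with mBSA (with M. tuberculosis), boosted at 7 days, and challenged 14 days later with 200 μg mBSA in saline into the left rear stifle joint. Dosed sc (scruff; saline vehicle, pH 7.0) 5 of 7 days from day 0 to 28. H&E sagittal joint sections scored 1–5 each for inflammation, pannus, and cartilage/bone erosion, summed to a global score (max 20). One-way ANOVA versus vehicle.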

[24] = system: Mus musculus; assay: Inhibition of antigen-induced polyarthritis (AIP) in mice at the dose of 15 mg/kg; type: functional; outline: as §5
[25] = system: Mus musculus; assay: Inhibition of antigen-induced polyarthritis (AIP) in mice at the dose of 200 mg/kg; type: functional; outline: as §5
[26] = system: Mus musculus; assay: Inhibition of antigen-induced polyarthritis (AIP) in mice at the dose of 30 mg/kg; type: functional; outline: as §5
[27] = system: Mus musculus; assay: Inhibition of antigen-induced polyarthritis (AIP) in mice at the dose of 5 mg/kg; type: functional; outline: as §5
[28] = system: Mus musculus; assay: Inhibition of antigen-induced polyarthritis (AIP) in mice at the dose of 50 mg/kg; type: functional; outline: as §5
[29] = system: Rattus norvegicus; assay: as §3; type: functional; remark: listed apart in the source
Outline: (§6)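 Rat adjuvant arthritis induced by M. tuberculosis in mineral oil into the left hindpaw on day 0. Dosed sc once daily for 28 days in sterile saline adjusted to pH 7.0. Change in paw volume of the injected and noninjected hindpaws measured on day 28 by mercury-displacement plethysmography, giving % inhibition versus the sc vehicle arthritic control.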

[30] = system: Rattus norvegicus; assay: Inhibition of rat adjuvant induced polyarthritis (AIP) at the dose of 15 mg/kg in the non-injected paw; type: functional; outline: as §6
[31] = system: Rattus norvegicus; assay: Inhibition of rat adjuvant induced polyarthritis (AIP) at the dose of 30 mg/kg in the injected paw; type: functional; outline: as §6
[32] = system: Rattus norvegicus; assay: as §4; type: functional; outline: as §6; remark: listed apart in the source
[33] = system: Rattus norvegicus; assay: Inhibition of rat adjuvant induced polyarthritis (AIP) at the dose of 10 mg/kg in the injected paw; type: functional; outline: as §6
[34] = system: Rattus norvegicus; assay: Inhibition of rat adjuvant induced polyarthritis (AIP) at the dose of 30 mg/kg in the non-injected paw; type: functional; outline: as §6
[35] = system: Rattus norvegicus; assay: Inhibition of adjuvant-induced polyarthritis (AIP) in rats at the dose of 5 mg/kg in the non-injected paw
[36] = system: Rattus norvegicus; assay: Inhibition of adjuvant-induced polyarthritis (AIP) in rats at the dose of 10 mg/kg in the non-injected paw

## O=C(C1=NNC(P(=O)(O)O)(P(=O)(O)O)C1)c1ccccc1
[1]
  inhibition in vivo at 100 mg/kg: 19%
[2]
  inhibition in vivo at 100 mg/kg: 18%

## CCOP(=O)(OCC)C1(P(=O)(OCC)OCC)CC(C(=O)c2cccc(F)c2)=NN1
[1]
  inhibition in vivo at 100 mg/kg: 65%
[3]
  inhibition in vivo at 100 mg/kg: 55%
[4]
  inhibition in vivo at 50 mg/kg: 52%
[5]
  inhibition in vivo at 25 mg/kg: 42%
[6]
  inhibition in vivo at 25 mg/kg: 42%
[7]
  inhibition in vivo at 25 mg/kg: 49%
[8]
  inhibition in vivo at 50 mg/kg: 51%
[9]
  inhibition in vivo at 50 mg/kg: 45%
[10]
  inhibition in vivo at 100 mg/kg: 22%
[11]
  inhibition in vivo at 15 mg/kg: 4%
[12]
  inhibition in vivo at 5 mg/kg: 0%
[13]
  inhibition in vivo at 60 mg/kg: 8%
[14]
  inhibition in vivo at 100 mg/kg: 55%
[15]
  inhibition in vivo at 15 mg/kg: 46%
[16]
  inhibition in vivo at 5 mg/kg: 0%
[17]
  inhibition in vivo at 60 mg/kg: 46%
[2]
  inhibition in vivo at 100 mg/kg: 58%

## CCOP(=O)(OCC)C1(P(=O)(OCC)OCC)CC(C(=O)c2ccccc2)=NN1C
[1]
  inhibition in vivo at 100 mg/kg: 8%
[2]
  inhibition in vivo at 100 mg/kg: 11%

## CCOP(=O)(OCC)C1(P(=O)(OCC)OCC)CC(C(=O)c2ccccc2C)=NN1
[1]
  inhibition in vivo at 100 mg/kg: 48%
[18]
  inhibition in vivo at 100 mg/kg: 8%
[19]
  inhibition in vivo at 100 mg/kg: 66%
[20]
  inhibition in vivo at 15 mg/kg: 49%
[10]
  inhibition in vivo at 100 mg/kg: 9%
[11]
  inhibition in vivo at 15 mg/kg: 18%
[2]
  inhibition in vivo at 100 mg/kg: 37%

## CCOP(=O)(OCC)C1(P(=O)(OCC)OCC)CC(C(=O)c2ccccc2)=NN1CC(=O)OC
[1]
  inhibition in vivo at 100 mg/kg: 1%
[2]
  inhibition in vivo at 100 mg/kg: 1%

## O=C(C1=NNC(P(=O)(O)O)(P(=O)(O)O)C1)C1CCCCC1
[1]
  inhibition in vivo at 100 mg/kg: 16%
[2]
  inhibition in vivo at 100 mg/kg: 1%

## CCOP(=O)(OCC)C1(P(=O)(OCC)OCC)CC(C(=O)CC)=NN1
[21]
  inhibition in vivo at 200 mg/kg: 35%
[22]
  inhibition in vivo at 200 mg/kg: 28%

## CCOP(=O)(OCC)C1(P(=O)(OCC)OCC)CC(C(=O)c2ccc(C)cc2)=NN1
[1]
  inhibition in vivo at 100 mg/kg: 22%
[2]
  inhibition in vivo at 100 mg/kg: 20%

## CCOP(=O)(OCC)C1(P(=O)(OCC)OCC)CC(C(=O)c2ccccc2)=NN1CCCN1N=C(C(=O)c2ccccc2)CC1(P(=O)(OCC)OCC)P(=O)(OCC)OCC
[1]
  inhibition in vivo at 100 mg/kg: 5%
[2]
  inhibition in vivo at 100 mg/kg: 10%

## O=P(O)(O)C(Cl)(Cl)P(=O)(O)O [CLODRONIC ACID]
[23]
  inhibition in vivo at 100 mg/kg: 51%
[24]
  inhibition in vivo at 15 mg/kg: 46%
[25]
  inhibition in vivo at 200 mg/kg: 52%
[26]
  inhibition in vivo at 30 mg/kg: 46%
[27]
  inhibition in vivo at 5 mg/kg: 4%
[28]
  inhibition in vivo at 50 mg/kg: 46%
[1]
  inhibition in vivo at 100 mg/kg: 47%
[29]
  inhibition in vivo at 15 mg/kg: 33%
[30]
  inhibition in vivo at 15 mg/kg: 70%
[31]
  inhibition in vivo at 30 mg/kg: 36%
[32]
  inhibition in vivo at 5 mg/kg: 21%
[33]
  inhibition in vivo at 10 mg/kg: 38%
[2]
  inhibition in vivo at 100 mg/kg: 45%
[34]
  inhibition in vivo at 30 mg/kg: 54%
[35]
  inhibition in vivo at 5 mg/kg: 51%
[36]
  inhibition in vivo at 10 mg/kg: 61%
